Measured values from ChEMBL document CHEMBL1126705, “16 beta-([18F]fluoro)estrogens: systematic investigation of a new series of fluorine-18-labeled estrogens as potential imaging agents for estrogen-receptor-positive breast tumors” (J Med Chem, 1993).

Experiments:
Rattus norvegicus [1] = assay: Tested in vivo for the biodistribution in rat thymus at 1 hour after intravenous dose of 50 microCi of drug in 10%ethanol saline; assay type: ADME, organism-based
Method in brief: (§1)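 Immature (25-day-old) female Sprague-Dawley rats, ether-anesthetized, given the fluorine-18-labeled estrogen by femoral vein injection in 10% ethanol saline. […] Other groups were killed by decapitation at 1 or 3 h. Blood and organs were weighed and gamma-counted. Data are % injected dose/g, mean ± SD, typically n = 5 per group.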

Rattus norvegicus [2] = assay: Tested in vivo for the biodistribution in rat muscle at 1 hour after intravenous dose of 50 microCi of the drug and 15 ug of estradiol; assay type: ADME, organism-based, Muscle tissue; method in brief: as §1
Rattus norvegicus [3] = assay: Tested in vivo for the biodistribution in rat uterus after 3 hours following an intravenous dose of 50 microCi of drug in 10%ethanol saline; assay type: ADME, organism-based; method in brief: as §1
Rattus norvegicus [4] = assay: Tested in vivo for the biodistribution in rat uterus/muscle after 3 hours following an intravenous dose of 50 microCi of drug in 10%ethanol saline; assay type: ADME, organism-based, Muscle tissue
Method in brief: (§2)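 Female Sprague-Dawley rats, 25 days old (~40–53 g), ether-anesthetized, given the 18F-labeled estrogen iv via femoral vein in 10% ethanol saline. […] Others were sacrificed by decapitation at 1 or 3 h. Blood and organs were excised, weighed and gamma counted as % injected dose/g, mean ± SD, typically n = 5 (4–6).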

Rattus norvegicus [5] = assay: Tested in vivo for the biodistribution in blood of female rat after 3 hours following an intravenous dose of 50 microCi of drug in 10%ethanol saline; assay type: ADME, organism-based
Method in brief: (§3)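 Ether-anesthetized 25-day-old female Sprague-Dawley rats (~40–53 g) got the [18F] tracer in 10% ethanol saline via femoral vein. Rats were decapitated at 1 or 3 h, and blood and organs were weighed and gamma-counted. Values are % injected dose/g as mean ± SD, n = 5 per time point.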

Rattus norvegicus [6] = assay: Tested in vivo for the biodistribution in rat liver at 1 hour after intravenous dose of 50 microCi of drug in 10%ethanol saline; assay type: ADME, organism-based; method in brief: as §1
Rattus norvegicus [7] = assay: Tested in vivo for the biodistribution in rat ovaries at 1 hour after intravenous dose of 50 microCi of drug in 10%ethanol saline; assay type: ADME, organism-based, Female gonad; method in brief: as §1
Rattus norvegicus [8] = assay: Tested in vivo for the biodistribution in rat muscle after 3 hours following an intravenous dose of 50 microCi of drug in 10%ethanol saline; assay type: ADME, organism-based, Muscle tissue; method in brief: as §1
Rattus norvegicus [9] = assay: Tested in vivo for the biodistribution in rat bone after 3 hours following an intravenous dose of 50 microCi of drug in 10%ethanol saline; assay type: ADME, organism-based, Bone element; method in brief: as §3
Rattus norvegicus [10] = assay: Tested in vivo for the biodistribution in rat muscle at 1 hour after intravenous dose of 50 microCi of drug in 10%ethanol saline; assay type: ADME, organism-based, Muscle tissue; method in brief: as §1
Rattus norvegicus [11] = assay: Tested in vivo for the biodistribution in rat ovaries at 1 hour after intravenous dose of 50 microCi of the drug and 15 ug of estradiol; assay type: ADME, organism-based, Female gonad; method in brief: as §1
Rattus norvegicus [12] = assay: Tested in vivo for the biodistribution in blood of female rat at 1 hour after intravenous dose of 50 microCi of drug in 10%ethanol saline; assay type: ADME, organism-based; method in brief: as §3
Rattus norvegicus [13] = assay: Tested in vivo for the biodistribution in rat liver after 3 hours following an intravenous dose of 50 microCi of drug in 10%ethanol saline; assay type: ADME, organism-based; method in brief: as §1
[14] = Partition coefficient (logP); assay type: physicochemical; conditions: octanol/water
Method in brief: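 Octanol/water log P estimated from log k'w measured by reversed-phase HPLC (Minick method) on a C8 silica column.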

Rattus norvegicus [15] = assay: Tested in vivo for the biodistribution in rat uterus at 1 hour after intravenous dose of 50 microCi of drug in 10%ethanol saline; assay type: ADME, organism-based; method in brief: as §2
[16] = biological target: T1, Sex hormone-binding globulin (Homo sapiens) (UniProt P04278); assay: Relative binding affinity against sex steroid binding protein (SBP)
T1 sequence (whole entry): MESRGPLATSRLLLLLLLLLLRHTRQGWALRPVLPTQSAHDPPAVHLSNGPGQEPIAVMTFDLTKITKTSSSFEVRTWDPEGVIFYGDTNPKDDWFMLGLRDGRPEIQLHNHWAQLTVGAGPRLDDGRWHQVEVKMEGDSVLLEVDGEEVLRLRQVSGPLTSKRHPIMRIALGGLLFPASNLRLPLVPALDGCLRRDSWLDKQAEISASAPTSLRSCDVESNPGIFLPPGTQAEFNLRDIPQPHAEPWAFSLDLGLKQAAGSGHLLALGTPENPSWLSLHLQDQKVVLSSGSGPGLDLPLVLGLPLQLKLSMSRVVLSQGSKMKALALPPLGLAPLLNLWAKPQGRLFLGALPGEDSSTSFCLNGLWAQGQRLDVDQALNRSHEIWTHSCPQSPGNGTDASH

[17] = biological target: T2, Alpha-fetoprotein (Rattus norvegicus) (UniProt P02773); assay: Relative binding affinity for Alphafetoprotein
T2 sequence (whole entry): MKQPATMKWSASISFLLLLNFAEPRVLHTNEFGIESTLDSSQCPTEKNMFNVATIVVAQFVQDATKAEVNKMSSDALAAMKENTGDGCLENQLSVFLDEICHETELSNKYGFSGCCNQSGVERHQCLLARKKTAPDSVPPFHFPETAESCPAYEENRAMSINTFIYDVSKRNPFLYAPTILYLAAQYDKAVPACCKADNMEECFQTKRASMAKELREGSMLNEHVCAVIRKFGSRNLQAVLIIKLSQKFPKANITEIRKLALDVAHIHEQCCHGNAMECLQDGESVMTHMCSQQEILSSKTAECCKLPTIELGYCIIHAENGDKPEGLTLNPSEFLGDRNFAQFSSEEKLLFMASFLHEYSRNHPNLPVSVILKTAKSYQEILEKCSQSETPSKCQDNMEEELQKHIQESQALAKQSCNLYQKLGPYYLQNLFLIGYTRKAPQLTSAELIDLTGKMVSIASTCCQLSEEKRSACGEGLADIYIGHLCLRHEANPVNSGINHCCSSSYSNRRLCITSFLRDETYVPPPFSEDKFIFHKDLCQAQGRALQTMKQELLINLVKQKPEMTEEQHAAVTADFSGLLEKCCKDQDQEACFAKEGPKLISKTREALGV

Rattus norvegicus [18] = assay: Tested in vivo for the biodistribution in rat ovaries after 3 hours following an intravenous dose of 50 microCi of drug in 10%ethanol saline; assay type: ADME, organism-based, Female gonad; method in brief: as §1
Rattus norvegicus [19] = assay: Tested in vivo for the biodistribution in rat bone at 1 hour after intravenous dose of 50 microCi of the drug and 15 ug of estradiol; assay type: ADME, organism-based, Bone element
[20] = biological target: T3, Estrogen receptor (Rattus norvegicus) (UniProt P06211+Q62986)
Rattus norvegicus [21] = assay: Tested in vivo for the biodistribution in rat kidney at 1 hour after intravenous dose of 50 microCi of drug in 10%ethanol saline; assay type: ADME, organism-based; method in brief: as §3
Rattus norvegicus [22] = assay: Tested in vivo for the biodistribution in rat thymus at 1 hour after intravenous dose of 50 microCi of the drug and 15 ug of estradiol; assay type: ADME, organism-based; method in brief: as §1
Rattus norvegicus [23] = assay: Tested in vivo for the biodistribution in rat kidney at 1 hour after intravenous dose of 50 microCi of the drug and 15 u g of estradiol; assay type: ADME, organism-based; method in brief: as §1
Rattus norvegicus [24] = assay: Tested in vivo for the biodistribution in rat uterus/muscle at 1 hour after intravenous dose of 50 microCi of drug in 10%ethanol saline; assay type: ADME, organism-based, Muscle tissue; method in brief: as §2
Rattus norvegicus [25] = assay: Tested in vivo for the biodistribution in rat liver at 1 hour after intravenous dose of 50 microCi of the drug and 15 u g of estradiol; assay type: ADME, organism-based; method in brief: as §1
Rattus norvegicus [26] = assay: Tested in vivo for the biodistribution in rat uterus/blood after 3 hours following an intravenous dose of 50 microCi of drug in 10%ethanol saline; assay type: ADME, organism-based; method in brief: as §2
Rattus norvegicus [27] = assay: Tested in vivo for the biodistribution in rat uterus/blood at 1 hour after intravenous dose of 50 microCi of drug in 10%ethanol saline; assay type: ADME, organism-based; method in brief: as §2
Rattus norvegicus [28] = assay: Tested in vivo for the biodistribution in rat fat at 1 hour after intravenous dose of 50 microCi of drug in 10%ethanol saline; assay type: ADME, organism-based, Adipose tissue; method in brief: as §3
Rattus norvegicus [29] = assay: Tested in vivo for the biodistribution in rat uterus/muscle at 1 hour after intravenous dose of 50 microCi of the drug and 15 ug of estradiol; assay type: ADME, organism-based, Muscle tissue; method in brief: as §2
Rattus norvegicus [30] = assay: Tested in vivo for the biodistribution in rat uterus at 1 hour after intravenous dose of 50 microCi of the drug and 15 ug of estradiol; assay type: ADME, organism-based; method in brief: as §2
[31] = biological target: T3, Estrogen receptor (Rattus norvegicus); remark: listed apart in the source
[32] = Tested in vivo for the biodistribution in rat fat after 3 hours following an intravenous dose of 50 microCi of drug in 10%ethanol saline; set-up: species or system Adipose tissue; method in brief: as §3
Rattus norvegicus [33] = assay: Tested in vivo for the biodistribution in rat bone at 1 hour after intravenous dose of 50 microCi of drug in 10%ethanol saline; assay type: ADME, organism-based, Bone element; method in brief: as §3
Rattus norvegicus [34] = assay: Tested in vivo for the biodistribution in rat thymus after 3 hours following an intravenous dose of 50 microCi of drug in 10%ethanol saline; assay type: ADME, organism-based; method in brief: as §1
Rattus norvegicus [35] = assay: Tested in vivo for the biodistribution in rat kidney after 3 hours following an intravenous dose of 50 microCi of drug in 10%ethanol saline; assay type: ADME, organism-based; method in brief: as §3
Rattus norvegicus [36] = assay: Tested in vivo for the biodistribution in blood of female rat at 1 hour after intravenous dose of 50 microCi of the drug and 15 u g of estradiol; assay type: ADME, organism-based
Rattus norvegicus [37] = assay: Tested in vivo for the biodistribution in rat fat at 1 hour after intravenous dose of 50 microCi of the drug and 15 ug of estradiol; assay type: ADME, organism-based, Adipose tissue
Rattus norvegicus [38] = assay: Tested in vivo for the biodistribution in rat uterus/blood at 1 hour after intravenous dose of 50 microCi of the drug and 15 ug of estradiol; assay type: ADME, organism-based; method in brief: as §2

Injected (dose/g) (Rattus norvegicus [1]): 0.391% | Injected (Rattus norvegicus [2]): 0.149% | Injected (Rattus norvegicus [3]): 4.813% | Injected (Rattus norvegicus [4]): 47.73% | Injected (Rattus norvegicus [5]): 0.117% | Injected (Rattus norvegicus [6]): 1.178% | Injected (Rattus norvegicus [7]): 2.466% | Injected (dose/g) (Rattus norvegicus [8]): 0.107% | Injected (Rattus norvegicus [9]): 0.646% | Injected (dose/g) (Rattus norvegicus [10]): 0.251% | Injected (Rattus norvegicus [11]): 0.417% | Injected (Rattus norvegicus [12]): 0.148% | Injected (dose/g) (Rattus norvegicus [13]): 0.893% | logP [14]: 2.35 | Injected (dose/g) (Rattus norvegicus [15]): 6.12% | relative binding affinity (RBA) [16]: 0.087 | relative binding affinity (RBA) [17]: 0.062 | Injected (Rattus norvegicus [18]): 1.409% | Injected (dose/g) (Rattus norvegicus [19]): 0.604% | BSI [20]: 34 | Injected (Rattus norvegicus [21]): 0.946% | Injected (dose/g) (Rattus norvegicus [22]): 0.135% | Injected (dose/g) (Rattus norvegicus [23]): 0.579% | Injected (dose/g) (Rattus norvegicus [24]): 25.57% | Injected (Rattus norvegicus [25]): 1.397% | Injected (Rattus norvegicus [26]): 43.47% | Injected (dose/g) (Rattus norvegicus [27]): 41.7% | Injected (Rattus norvegicus [28]): 0.516% | Injected (dose/g) (Rattus norvegicus [29]): 4.49% | Injected (Rattus norvegicus [30]): 0.671% | NSB [31]: 0.39 | Injected (dose/g) (Rattus norvegicus [33]): 0.515% | Injected (dose/g) (Rattus norvegicus [34]): 0.175% | Injected (Rattus norvegicus [35]): 0.429% | Injected (Rattus norvegicus [36]): 0.184% | Injected (Rattus norvegicus [37]): 0.338% | Injected (dose/g) (Rattus norvegicus [38]): 3.73%
SMILES: CO[C@H]1C[C@]2(C)[C@@H](O)[C@@H](F)C[C@H]2[C@@H]2CCc3cc(O)ccc3[C@H]21
Injected [32]: 0.402%
